# Test results taken from ChEMBL document CHEMBL4229372, “Synthesis and anti-mitotic activity of 2,4- or 2,6-disubstituted- and 2,4,6-trisubstituted-2H-pyrazolo[4,3-c]pyridines” (2018).
# Calls of active or inactive are those of the source. The calls are words filed in the database; no cut-off is given here.
# Key:
# [1] = system: K562; test: Growth inhibition of human K562 cells after 72 hrs by Calcein AM dye based fluorescence assay; type: functional; conditions: K562, 72 h
# In short: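 Cells in DMEM with 10% FBS at 37 °C, 5% CO2, treated in triplicate with six doses for 72 h. Calcein AM was added for 1 h and live-cell fluorescence read at 485/538 nm. GI50 was taken from dose-response curves.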
# [2] = system: K562; test: Cell cycle arrest in human K562 cells assessed as accumulation at sub G1 phase at 10 uM after 24 hrs by propidium iodide staining-based flow cytometric analysis (reference value: 15%); type: functional
# [3] = system: K562; test: Cell cycle arrest in human K562 cells assessed as accumulation at G2/M phase at 10 uM after 24 hrs by propidium iodide staining-based flow cytometric analysis (reference value: 15%); type: functional
# [4] = system: MCF7; test: Cell cycle arrest in human MCF7 cells assessed as accumulation at sub G1 phase at 10 uM after 24 hrs by propidium iodide staining-based flow cytometric analysis (reference value: 7.1%); type: functional
# In short: (§1)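 MCF-7 cells in DMEM with 10% FBS and penicillin/streptomycin at 37 °C, 5% CO2. Asynchronous cells were treated 24 h, PBS-washed, trypsinized and quenched with 0.1% trypsin inhibitor. Staining used 5× citrate/IGEPAL/spermine/Tris buffer (pH 7.6) with 50 μg/mL propidium iodide. DNA content was read by 488 nm flow cytometry and cell-cycle phases modelled.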
# [5] = system: MCF7; test: Cell cycle arrest in human MCF7 cells assessed as accumulation at G1 phase at 10 uM after 24 hrs by propidium iodide staining-based flow cytometric analysis (reference value: 60.7%); type: functional; in short: as §1
# [6] = molecular target: T1, Serine/threonine-protein kinase Nek2 (Homo sapiens) (UniProt P51955); test: Inhibition of NEK2 (unknown origin)
# T1 sequence (whole entry): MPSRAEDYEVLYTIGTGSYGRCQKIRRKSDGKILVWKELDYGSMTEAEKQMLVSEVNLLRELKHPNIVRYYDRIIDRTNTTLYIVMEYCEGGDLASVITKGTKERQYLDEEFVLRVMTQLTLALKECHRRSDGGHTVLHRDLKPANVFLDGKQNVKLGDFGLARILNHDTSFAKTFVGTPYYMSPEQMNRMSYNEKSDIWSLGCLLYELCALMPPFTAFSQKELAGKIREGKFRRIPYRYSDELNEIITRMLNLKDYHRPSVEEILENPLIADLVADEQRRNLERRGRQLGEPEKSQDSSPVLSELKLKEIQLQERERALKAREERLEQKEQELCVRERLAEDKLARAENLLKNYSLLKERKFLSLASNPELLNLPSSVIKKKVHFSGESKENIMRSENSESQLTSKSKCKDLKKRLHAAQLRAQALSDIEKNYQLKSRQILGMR
# [7] = molecular target: T2, Dual specificity protein kinase TTK (Homo sapiens) (UniProt P33981); test: Inhibition of TTK (unknown origin)
# T2 sequence (whole entry): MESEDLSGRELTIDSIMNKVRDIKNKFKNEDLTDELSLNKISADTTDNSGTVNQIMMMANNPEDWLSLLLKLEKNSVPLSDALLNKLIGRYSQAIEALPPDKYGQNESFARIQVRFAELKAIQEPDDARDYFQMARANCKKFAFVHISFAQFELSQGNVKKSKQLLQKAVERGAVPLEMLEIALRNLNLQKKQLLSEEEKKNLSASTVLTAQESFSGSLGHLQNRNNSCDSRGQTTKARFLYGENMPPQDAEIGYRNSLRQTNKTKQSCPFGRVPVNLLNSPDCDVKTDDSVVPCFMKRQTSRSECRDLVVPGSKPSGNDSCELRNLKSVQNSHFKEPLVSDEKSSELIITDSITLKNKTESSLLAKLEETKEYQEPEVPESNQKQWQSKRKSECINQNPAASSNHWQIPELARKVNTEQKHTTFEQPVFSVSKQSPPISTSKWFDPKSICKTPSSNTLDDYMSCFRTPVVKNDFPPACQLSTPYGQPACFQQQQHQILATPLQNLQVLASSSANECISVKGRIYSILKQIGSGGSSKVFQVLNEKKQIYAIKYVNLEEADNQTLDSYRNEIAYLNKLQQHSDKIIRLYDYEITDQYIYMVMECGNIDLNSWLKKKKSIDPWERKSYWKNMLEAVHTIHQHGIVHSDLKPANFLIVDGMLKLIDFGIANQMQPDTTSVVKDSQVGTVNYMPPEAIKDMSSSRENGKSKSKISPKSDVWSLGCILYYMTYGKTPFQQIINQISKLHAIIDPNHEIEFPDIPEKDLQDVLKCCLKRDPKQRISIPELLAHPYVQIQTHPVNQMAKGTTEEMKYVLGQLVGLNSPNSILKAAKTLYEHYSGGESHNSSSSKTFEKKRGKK
# [8] = molecular target: Wee1-like protein kinase (Homo sapiens) (UniProt P30291); test: Inhibition of WEE1 (unknown origin)
# Sequence of Wee1-like protein kinase (Homo sapiens) (P30291 whole entry, looked up): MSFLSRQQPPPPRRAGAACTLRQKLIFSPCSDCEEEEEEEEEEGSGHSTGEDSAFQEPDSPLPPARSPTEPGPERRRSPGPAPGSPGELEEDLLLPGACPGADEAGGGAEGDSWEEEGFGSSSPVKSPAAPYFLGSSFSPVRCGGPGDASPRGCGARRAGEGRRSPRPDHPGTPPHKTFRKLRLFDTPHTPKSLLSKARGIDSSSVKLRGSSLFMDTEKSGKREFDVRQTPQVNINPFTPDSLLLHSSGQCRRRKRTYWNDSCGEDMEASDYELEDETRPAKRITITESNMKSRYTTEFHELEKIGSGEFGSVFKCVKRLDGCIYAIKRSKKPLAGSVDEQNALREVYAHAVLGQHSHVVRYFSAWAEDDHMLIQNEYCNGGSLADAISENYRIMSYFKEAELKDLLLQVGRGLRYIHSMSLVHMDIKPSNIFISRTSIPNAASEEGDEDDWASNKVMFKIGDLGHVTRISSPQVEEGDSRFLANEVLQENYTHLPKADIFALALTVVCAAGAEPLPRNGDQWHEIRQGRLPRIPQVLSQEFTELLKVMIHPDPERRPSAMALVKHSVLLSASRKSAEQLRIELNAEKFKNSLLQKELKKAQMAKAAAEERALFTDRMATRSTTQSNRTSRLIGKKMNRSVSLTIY
# [9] = system: MCF7; test: Induction of apoptosis in human MCF7 cells assessed as increase in PARP1 cleavage after 24 hrs by Immunoblotting; type: functional, cell-based
# In short: (§2)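 Cells treated 24 h with a range of doses, with 1 μM doxorubicin as control. Cells were harvested into Laemmli buffer, run on SDS-PAGE and blotted to nitrocellulose. Membranes were probed overnight with primary antibodies (PARP, Ser139-phospho-H2AX, Bcl-2, β-actin loading control), then peroxidase secondaries, with ECL detection on a CCD imager.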
# [10] = system: K562; test: Induction of apoptosis in human K562 cells assessed as increase in gammaH2AX level at 1.25 to 20 uM after 24 hrs by immunoblotting; type: functional, cell-based; in short: as §2
# [11] = system: K562; test: Induction of apoptosis in human K562 cells assessed as increase in phosphorylated Bcl2 level at 1.25 to 20 uM after 24 hrs by immunoblotting; type: functional, cell-based; in short: as §2
smiles,measurement,setting,value
CCCCCc1cc2nn(-c3ccccc3)cc2cn1,GI50,[1],2100 nM
same,Activity,[2],35.4%
same,Activity,[3],82%
same,Activity,[4],50.3%
same,Activity,[5],18.1%
same,inhibition,[6],inactive
same,inhibition,[7],inactive
same,inhibition,[8],inactive
same,Activity,[9],Dose-dependent effect
same,Activity,[10],Active
same,Activity,[11],Active
